pKi: −log10 of the molar value.
Experiments:
Homo sapiens [1] = organism: Homo sapiens; assay: Selectivity for human NET over human DAT
Method in brief: (§1)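 Competition binding in stably transfected cells expressing human transporters: NET vs [3H]nisoxetine and SERT vs [3H]citalopram in HEK-293 cells; DAT vs [125I]RTI-55 in canine kidney cells. Ki as geometric mean of at least three experiments in triplicate; selectivity as ratio of SERT or DAT Ki to NET Ki.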

[2] = biological target: Sodium-dependent noradrenaline transporter (Homo sapiens, UniProt P23975); assay: Displacement of [3H]nisoxetine from human NET receptor expressed in HEK293 cells; type: cell-based
Sequence of Sodium-dependent noradrenaline transporter (P23975 whole entry): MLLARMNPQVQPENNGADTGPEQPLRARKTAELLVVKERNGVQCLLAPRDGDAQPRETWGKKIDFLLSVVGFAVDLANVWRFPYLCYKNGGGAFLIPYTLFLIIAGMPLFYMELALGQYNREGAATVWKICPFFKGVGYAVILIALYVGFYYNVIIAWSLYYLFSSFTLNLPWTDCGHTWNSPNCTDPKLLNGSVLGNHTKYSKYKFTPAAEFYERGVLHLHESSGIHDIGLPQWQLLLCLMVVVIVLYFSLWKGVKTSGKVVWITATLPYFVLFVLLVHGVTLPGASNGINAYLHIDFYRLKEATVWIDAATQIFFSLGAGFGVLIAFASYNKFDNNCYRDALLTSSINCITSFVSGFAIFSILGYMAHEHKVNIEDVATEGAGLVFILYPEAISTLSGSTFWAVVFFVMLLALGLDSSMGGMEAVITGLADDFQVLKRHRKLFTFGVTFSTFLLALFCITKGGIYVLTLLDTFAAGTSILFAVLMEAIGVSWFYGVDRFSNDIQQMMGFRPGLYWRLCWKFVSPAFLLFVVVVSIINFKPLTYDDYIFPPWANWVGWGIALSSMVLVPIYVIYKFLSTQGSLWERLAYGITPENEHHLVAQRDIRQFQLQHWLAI

[3] = biological target: Sodium-dependent dopamine transporter (Homo sapiens, UniProt Q01959); assay: Displacement of [125I]RTI-55 from human DAT receptor expressed in canine kidney cells; type: cell-based
Sequence of Sodium-dependent dopamine transporter (Q01959 whole entry): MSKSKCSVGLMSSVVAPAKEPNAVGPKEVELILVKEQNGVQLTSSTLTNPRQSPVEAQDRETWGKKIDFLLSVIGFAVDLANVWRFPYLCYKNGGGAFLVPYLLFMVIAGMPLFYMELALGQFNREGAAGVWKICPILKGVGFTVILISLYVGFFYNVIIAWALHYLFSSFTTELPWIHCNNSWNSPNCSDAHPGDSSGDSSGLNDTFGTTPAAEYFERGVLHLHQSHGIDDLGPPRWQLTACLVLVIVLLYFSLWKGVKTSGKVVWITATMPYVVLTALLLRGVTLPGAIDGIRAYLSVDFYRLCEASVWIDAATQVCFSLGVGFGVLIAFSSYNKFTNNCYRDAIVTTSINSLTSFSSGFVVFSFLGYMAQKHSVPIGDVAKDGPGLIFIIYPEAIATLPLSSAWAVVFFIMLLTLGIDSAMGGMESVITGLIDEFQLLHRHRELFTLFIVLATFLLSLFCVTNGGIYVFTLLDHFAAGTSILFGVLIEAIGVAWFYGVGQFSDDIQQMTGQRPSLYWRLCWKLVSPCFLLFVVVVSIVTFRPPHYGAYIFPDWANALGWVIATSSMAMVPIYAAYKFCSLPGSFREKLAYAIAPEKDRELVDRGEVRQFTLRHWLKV
Method in brief: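 Competition binding against [¹²⁵I]RTI-55 in canine kidney cells stably transfected with human DAT. Ki in nM, geometric mean ± SD of at least three separate experiments, each run in triplicate.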

Homo sapiens [4] = organism: Homo sapiens; assay: Selectivity for human NET over human SERT; method in brief: as §1
[5] = biological target: Sodium-dependent serotonin transporter (Homo sapiens, UniProt P31645); assay: Displacement of [3H]citalopram from human SERT receptor expressed in HEK293 cells; type: cell-based
Sequence of Sodium-dependent serotonin transporter (P31645 whole entry): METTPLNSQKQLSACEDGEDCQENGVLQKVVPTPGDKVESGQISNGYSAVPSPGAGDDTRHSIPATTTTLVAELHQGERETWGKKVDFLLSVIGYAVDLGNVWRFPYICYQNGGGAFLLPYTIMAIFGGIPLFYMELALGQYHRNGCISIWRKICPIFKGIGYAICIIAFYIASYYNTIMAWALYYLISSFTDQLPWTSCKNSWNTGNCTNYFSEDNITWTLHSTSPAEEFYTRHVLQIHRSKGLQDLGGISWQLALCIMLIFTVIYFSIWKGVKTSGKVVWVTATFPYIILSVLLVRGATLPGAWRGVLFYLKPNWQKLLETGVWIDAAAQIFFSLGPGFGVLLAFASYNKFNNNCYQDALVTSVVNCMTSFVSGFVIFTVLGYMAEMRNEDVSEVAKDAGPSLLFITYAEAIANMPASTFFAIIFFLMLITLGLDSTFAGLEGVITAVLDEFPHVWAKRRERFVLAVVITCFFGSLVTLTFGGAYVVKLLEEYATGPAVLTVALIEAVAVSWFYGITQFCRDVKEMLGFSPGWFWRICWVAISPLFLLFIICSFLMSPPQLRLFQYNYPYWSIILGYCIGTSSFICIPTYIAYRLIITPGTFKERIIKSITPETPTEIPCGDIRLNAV
Method in brief: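 Competition binding against [³H]citalopram in HEK-293 cells stably transfected with human SERT. Ki in nM, geometric mean ± SD of at least three separate experiments, each run in triplicate.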

[6] = Lipophilicity, log P at pH 7.4; type: physicochemical; conditions: buffer
Method in brief: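 Radiotracer (~5–10 μCi) in 2 mL 1-octanol plus 2 mL 0.02 M sodium phosphate buffer, pH 7.4. Vortexed 10 min at room temperature, centrifuged 5 min. 0.5 mL of each layer gamma-counted and decay corrected. log P = log(octanol counts/buffer counts), done three times and averaged.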

[7] = Ratio of drug uptake in thalamus to caudate of anesthetized rhesus monkey at 15 to 20 mCi after 85 mins postinjection by microPET; type: ADME, organism-based, Macaca mulatta; conditions: in vivo
Method in brief: (§2)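 Anesthetized adult male rhesus monkeys scanned on a microPET P4 after 15–20 mCi of the 11C radioligand; emission collected continuously for 125 min, binned, time-activity curves from manually drawn anatomical ROIs; regional uptake divided by caudate uptake (caudate as NET-poor reference) at 85 min postinjection, at baseline.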

[8] = Ratio of drug uptake in pons to caudate of anesthetized rhesus monkey at 15 to 20 mCi after 85 mins postinjection by microPET; type: ADME, organism-based, Macaca mulatta; conditions: in vivo; method in brief: as §2
[9] = Ratio of drug uptake in midbrain to caudate of anesthetized rhesus monkey at 15 to 20 mCi pretreated with 0.125 mg/kg desipramine by microPET; type: ADME, organism-based, Macaca mulatta; parameters: dose 0.125 mg/kg; conditions: in vivo
Method in brief: (§3)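 Anesthetized adult male rhesus monkeys imaged on a microPET P4 system after injection of 15–20 mCi of the 11C-labeled radioligand. Desipramine was given 40 min before radiotracer injection. Emission data were collected continuously for 125 min and binned. ROIs were drawn manually on anatomical landmarks in the reconstructed images. The ratio of region-of-interest to caudate uptake was taken from time-activity curves at 85 min postinjection.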

[10] = Ratio of drug uptake in pons to caudate of awaken rhesus monkey at 15 to 20 mCi after by PET method; type: ADME, Macaca mulatta; conditions: in vivo
Method in brief: (§4)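 Awake rhesus monkeys imaged on a high-resolution research tomograph (HRRT) for 120 min after radioligand injection; images coregistered with composite MRI to define regions; time-activity curves generated and highest ratio of regional uptake to caudate uptake taken.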

[11] = Ratio of drug uptake in cerebellum to caudate of anesthetized rhesus monkey at 15 to 20 mCi pretreated with 0.125 mg/kg desipramine by microPET; type: ADME, organism-based, Macaca mulatta; parameters: dose 0.125 mg/kg; conditions: in vivo; method in brief: as §3
[12] = Ratio of drug uptake in thalamus to caudate of anesthetized rhesus monkey at 15 to 20 mCi pretreated with 0.125 mg/kg desipramine by microPET; type: ADME, organism-based, Macaca mulatta; parameters: dose 0.125 mg/kg; conditions: in vivo; method in brief: as §3
[13] = Ratio of drug uptake in midbrain to caudate of awaken rhesus monkey at 15 to 20 mCi after by PET method; type: ADME, Macaca mulatta; conditions: in vivo; method in brief: as §4
[14] = Ratio of drug uptake in midbrain to caudate of anesthetized rhesus monkey at 15 to 20 mCi after 85 mins postinjection by microPET; type: ADME, organism-based, Macaca mulatta; conditions: in vivo
Method in brief: (§5)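 Anesthetized adult male rhesus monkeys given 15–20 mCi of the ¹¹C tracer, alone or after desipramine (0.125 or 0.25 mg/kg) 40 min beforehand. MicroPET emission collected continuously for 125 min and binned. ROIs drawn manually on anatomical landmarks to give time-activity curves. Region-to-caudate uptake ratio taken at 85 min postinjection.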

[15] = Ratio of drug uptake in pons to caudate of anesthetized rhesus monkey at 15 to 20 mCi pretreated with 0.125 mg/kg desipramine by microPET; type: ADME, organism-based, Macaca mulatta; parameters: dose 0.125 mg/kg; conditions: in vivo; method in brief: as §3
[16] = Ratio of drug uptake in thalamus to caudate of awaken rhesus monkey at 15 to 20 mCi after by PET method; type: ADME, Macaca mulatta; conditions: in vivo; method in brief: as §4
[17] = Ratio of drug uptake in cerebellum to caudate of anesthetized rhesus monkey at 15 to 20 mCi after 85 mins postinjection by microPET; type: ADME, organism-based, Macaca mulatta; conditions: in vivo; method in brief: as §5
[18] = Ratio of drug uptake in cerebellum to caudate of awaken rhesus monkey at 15 to 20 mCi after by PET method; type: ADME, tissue-based, Macaca mulatta; conditions: in vivo
Method in brief: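 Awake rhesus monkeys imaged on a high-resolution research tomograph for 120 min after injection of the ¹¹C tracer. Images coregistered with composite MRI to define regions of interest. Highest cerebellum-to-caudate uptake ratio read from the time-activity curves.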

| Ratio Ki (Homo sapiens [1]) | pKi [2] | pKi [3] | Ratio Ki (Homo sapiens [4]) | pKi [5] | logD [6] | Ratio [7] | Ratio [8] | Ratio [9] | Ratio [10] | Ratio [11] | Ratio [12] | Ratio [13] | Ratio [14] | Ratio [15] | Ratio [16] | Ratio [17] | Ratio [18] | SMILES |
| --- | --- | --- | --- | --- | --- | --- | --- | --- | --- | --- | --- | --- | --- | --- | --- | --- | --- | --- |
| > 2000 | 8.50 | < 5.22 | 137 | 6.37 | 2 | – | – | – | – | – | – | – | – | – | – | – | – | FCCc1ccccc1O[C@@H](c1ccccc1)[C@@H]1CNCCO1 |
| – | – | – | – | – | – | 1.34 | 1.27 | 1.09 | 1 | 0.81 | 1.02 | 1 | 1.33 | 0.98 | 1.15 | 1.05 | 0.95 | [11CH3]c1ccccc1S[C@@H](c1ccccc1)[C@@H]1CNCCO1 |

Source: ChEMBL document CHEMBL1139340, “Synthesis, radiosynthesis, and biological evaluation of carbon-11 and fluorine-18 labeled reboxetine analogues: potential positron emission tomography radioligands for in vivo imaging of the norepinephrine transporter” (J Med Chem, 2009)
